Key:
[1] = Selectivity index, ratio of CC50 for cytotoxicity against human MRC5 cells to EC50 for Trypanosoma cruzi Tulahuen CL2 amastigotes expressing beta galactosidase infected in human MRC5 cells; format: toxicity, cell-based; settings: read-out: Selectivity Index
Procedure, shortened: (§1)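 T. cruzi Tulahuen CL2 β-galactosidase strain grown in MRC-5 cells (MEM, 5% heat-inactivated FCS, 37 °C, 5% CO2). MRC-5 cells (4 x 10^3/well) plus parasites (4 x 10^4/well) exposed 7 days to 4-fold dilutions from 64 µM down; final DMSO <1%. CPRG with Nonidet added, absorbance at 540 nm after 4 h. IC50 calculated against untreated-infected (100%) and non-infected (0%) controls. SI = MRC-5 CC50/IC50.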

[2] = Metabolic stability in CD1 mouse liver microsomes assessed as intrinsic clearance measured upto 60 mins by LC-MS/MS analysis; format: ADME; settings: read-out: CLH
Procedure, shortened: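 CD1 mouse liver microsomes at 0.25 mg/mL, compound at 0.5 µM, pH 7.4, 37 °C, started with NADPH. Sampled at 0, 5, 10, 20, 30 and 60 min and quenched with acetonitrile:methanol containing tolbutamide. Measured by LC-MS/MS; CLint (k × 1000/0.25, µL/min/mg) derived by non-linear regression of % remaining over time.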

Trypanosoma cruzi = assay: Antitrypanosomal activity against Trypanosoma cruzi Tulahuen CL2 amastigotes expressing beta galactosidase infected in human MRC5 cells assessed as reduction in parasite burden using chlorophenol red beta-D-galactopyranoside as substrate and measured after 7 days by spectrophotometric analysis; format: functional, organism-based; settings: Tulahuen CL2, MRC5, 168 h; procedure, shortened: as §1

Row | microsomal CLint [2] [µL/min/mg] | Structure (SMILES) | selectivity ratio [1] | IC50 (Trypanosoma cruzi) [µM]
1 | 72 | CN1CCC(n2c(NC(=O)c3ccnn3C)nc3ccc(C#N)cc32)CC1 | > 2 | 34
2 | 25 | Cc1nnn(CC(=O)Nc2nc3ccc(C#N)cc3n2CC(F)(F)F)n1 | > 6 | 11
3 | 24 | Cn1nccc1C(=O)Nc1nc2cncnc2n1CC(F)(F)F | 3 | 8.2
4 | 37 | Cn1nccc1C(=O)Nc1nc2cc(C(F)(F)F)cnc2n1CC(C)(C)C | 7 | 0.57
5 | 253 | N#Cc1ccc2nc(NC(=O)c3ncc(F)cc3F)n(CC(F)(F)F)c2c1 | 3 | 17
6 | 52.7 | Cn1nccc1C(=O)Nc1nc2cc(-c3ncco3)ccc2n1CC(F)(F)F | 1 | 38
7 | 87 | CC(C)(C)Cn1c(NC(=O)c2cccnc2)nc2ccc(C#N)cc21 | > 7 | 8.7
8 | 86 | O=C(Nc1nc2ccc(F)cc2n1CC(F)(F)F)c1ccc(C(F)(F)F)nc1 | > 2 | 42
9 | 39 | Cn1nc(C(F)(F)F)cc1C(=O)Nc1nc2ccc(C#N)cc2n1CCF | 11 | 2.1
10 | 170 | COc1ccc(C(=O)Nc2nc3ccc(C#N)cc3n2CC(F)(F)F)cn1 | > 28 | 2.3
11 | 595 | Cc1nc(C)c(C(=O)Nc2nc3ccc(C#N)cc3n2CC(F)(F)F)s1 | 14 | 0.54
12 | 285 | CCCn1c(NC(=O)c2cccc(C(F)(F)F)n2)nc2cccnc21 | > 27 | 2.4
13 | 31 | Cn1nccc1C(=O)Nc1nc2cc(C#N)cnc2n1CC(C)(C)C | 5 | 0.5
14 | 23 | Cn1nccc1C(=O)Nc1nc2cc(CN3CCOCC3)ccc2n1CC(F)(F)F | 5 | 8.3
15 | 200 | CCCn1c(NC(=O)c2cccnc2)nc2ccc(C#N)cc21 | > 4 | 18
16 | 23 | Cc1nnnn1CC(=O)Nc1nc2ccc(C#N)cc2n1CC(F)(F)F | > 1 | 50
17 | 236 | N#Cc1ccc2nc(NC(=O)c3ccccn3)n(CC(F)(F)F)c2c1 | > 7 | 9.3
18 | 98 | O=C(Nc1nc2ccc(F)cc2n1CC(F)(F)F)c1cccnc1 | 13 | 4.2
19 | 23 | Cn1nccc1C(=O)Nc1nc2ccc(C#N)cc2n1CC(C)(C)O | > 5 | 13
20 | 77 | Cn1nc(C(=O)Nc2nc3ccc(C#N)cc3n2CC(F)(F)F)cc1C(F)(F)F | 1 | 64
21 | 119 | Cn1nccc1C(=O)Nc1nc2cccnc2n1CC(F)(F)F | 2 | 3.9
22 | 23 | CC(C)(C)Cn1c(NC(=O)c2cc(C(F)(F)F)n[nH]2)nc2cc(C#N)cnc21 | 3 | 1.5
23 | 1350 | N#Cc1ccc2nc(NC(=O)c3ccc(C(F)(F)F)nc3)n(C3CC3)c2c1 | – | > 64
24 | 383 | Cn1nccc1C(=O)Nc1nc2ccc(C#N)cc2n1CC(F)F | 5 | 2.4
25 | 23 | CC(=O)N1CCC(n2c(NC(=O)c3ccnn3C)nc3ccc(C#N)cc32)CC1 | 1 | 64
26 | 73 | Cn1ccc(C(=O)Nc2nc3ccc(C#N)cc3n2CC(F)(F)F)n1 | 1 | 64
27 | 181 | Cc1cc(C(=O)Nc2nc3ccc(C#N)cc3n2CC(F)(F)F)nn1C | 1 | 64

The next lines start with the compound.

Row | Structure (SMILES) | microsomal CLint [2] [µL/min/mg] | selectivity ratio [1] | IC50 (Trypanosoma cruzi) [µM]
28 | CCCn1c(NC(=O)Cc2ccc(F)cc2)nc2ccc(C(=O)NCOC)cc21 | 128 | 7 | 8.3
29 | O=C(Cc1ccc(Cl)cc1)Nc1nc2ccccc2s1 | – | – | > 64
30 | Cn1cc(C(=O)Nc2nc3ccc(C#N)cc3n2CC(F)(F)F)cn1 | – | 1 | 64
31 | N#Cc1ccc2nc(NC(=O)c3ccnc(C(F)(F)F)c3)n(CCF)c2c1 | – | 1 | 49
32 | Cn1nccc1C(=O)Nc1nc2cc(CO)ccc2n1CC(F)(F)F | – | 1 | 64
33 | O=C(Nc1nc2cncnc2n1CC(F)(F)F)c1ccc(C(F)(F)F)nc1 | – | 6 | 0.51
34 | CC(C)(C)Cn1c(NC(=O)c2ccc(C(F)(F)F)nc2)nc2ccc(C#N)cc21 | – | > 1 | 52
35 | N#Cc1ccc2nc(NC(=O)c3ccnc(C(F)(F)F)c3)n(CC(F)F)c2c1 | – | 24 | 0.51
36 | N#Cc1ccc2nc(NC(=O)c3cnc(C(F)(F)F)nc3)n(CC(F)(F)F)c2c1 | – | 8 | 0.24
37 | CCCn1c(NC(=O)Cc2ccc(F)cc2)nc2c(F)cccc21 | 715 | 1 | > 64
38 | CCCn1c(NCc2ccc(F)cc2)nc2cc(F)ccc21 | – | – | 25
39 | CCCn1c(NC(=O)Cc2ccc(F)cc2)nc2cc(F)c(F)cc21 | 399 | > 121 | 0.53
40 | CCCn1c(NC(=O)Cc2ccc(F)cc2)nc2ccc(C(=O)OC)cc21 | 1250 | 35 | 0.53
41 | CCCn1c(NS(=O)(=O)c2ccc(Br)cc2)nc2ccccc21 | – | – | > 64
42 | Cn1ncc(C(=O)Nc2nc3ccc(C#N)cc3n2CC(F)(F)F)n1 | – | 1 | 64
43 | CCCn1ccnc1NC(=O)Cc1ccc(F)cc1 | – | – | 35
44 | CCCn1c(NC(=O)Cc2cc(F)ccc2F)nc2ccccc21 | – | – | 2.2
45 | CCCn1c(NC(=O)Cc2ccc(Cl)cc2)nc2ccc(F)cc21 | 1590 | 102 | 0.56
46 | CN(C)c1ccc(C(=O)Nc2nc3ccc(C#N)cc3n2CC(F)(F)F)cn1 | – | > 7 | 8.6
47 | CCCn1c(NC(=O)Cc2ccc(F)cc2)nc2ccc(C(=O)N3CCOCC3)cc21 | 23 | > 2 | 35
48 | CCCn1c(NC(=O)Cc2ccc(Cl)cc2)nc2cc(C(F)(F)F)ccc21 | 283 | 15 | 0.74
49 | O=C(Cc1ccc(Cl)cc1)Nc1nc2ccccc2[nH]1 | – | – | > 64

Row | Structure (SMILES) | microsomal CLint [2] [µL/min/mg] | selectivity ratio [1] | IC50 (Trypanosoma cruzi) [µM]
50 | CCCn1c(NC(=O)Nc2ccc(Cl)cc2)nc2ccccc21 | – | – | > 64
51 | COCCn1c(NC(=O)c2ccc(C(F)(F)F)nc2)nc2ccc(C#N)cc21 | – | 1 | 64
52 | CCCn1c(NC(=O)Cc2ccc(F)cc2)nc2cccnc21 | 1500 | > 49 | 1.3
53 | CCCn1c(NC(=O)Cc2ccc(Cl)cc2)nc2cc(F)ccc21 | 1510 | > 70 | 0.92
54 | CCCn1c(NC(=O)Cc2ccc(Cl)cc2)nc2ccccc21 | 3090 | – | 1.89
55 | CCCn1c(NC(=O)Cc2ccc(F)cc2)nc2ccc(C(=O)O)cc21 | – | 1 | > 64
56 | O=C(Nc1nc2cc(F)ccc2n1C1CCNCC1)c1cccnc1 | – | 3 | 9.2
57 | CCCn1c(NC(=O)c2ccc(F)cc2)nc2ccc(F)cc21 | – | – | > 64
58 | O=C(Nc1nc2cc(F)ccc2n1C1CCOCC1)c1cccnc1 | 26 | 5 | 8.5
59 | CCCn1c(NC(=O)c2ccc(C(F)(F)F)nc2)nc2cccnc21 | – | 15 | 3.2
60 | Cc1cc(C(=O)Nc2nc3ccc(C#N)cc3n2CC(F)(F)F)[nH]n1 | – | 1 | 36
61 | N#Cc1ccc2nc(NC(=O)c3cc(C(F)(F)F)nn3CC(=O)O)n(CC(F)(F)F)c2c1 | – | 1 | 64
62 | CCCn1c(NC(=O)Cc2ccc(F)cc2)nc2ccc(C(=O)N3CCCC3)cc21 | – | > 8 | 8.5
63 | Cn1nc(C(F)(F)F)cc1C(=O)Nc1nc2cncnc2n1CC(F)(F)F | – | 7 | 0.59
64 | CCCn1c(CCNC(=O)Cc2ccc(Cl)cc2)nc2ccccc21 | – | – | 33
65 | Cn1nncc1C(=O)Nc1nc2ccc(C#N)cc2n1CC(F)(F)F | – | > 3 | 24
66 | O=C(Nc1nc2cncnc2n1CC(F)(F)F)c1cc(C(F)(F)F)n[nH]1 | – | 4 | 7.5
67 | Cn1nccc1C(=O)Nc1nc2cc(S(C)(=O)=O)ccc2n1CC(F)(F)F | – | 6 | 2.2
68 | N#Cc1ccc2nc(NC(=O)c3ccnn3C3CC3)n(CC(F)(F)F)c2c1 | – | 3 | 0.99
69 | O=C(Nc1nc2cncnc2n1CC(F)(F)F)c1ccnc(C(F)(F)F)c1 | – | 5 | 1.1
70 | Cc1ccc(C(=O)Nc2nc3ccc(C#N)cc3n2CC(F)(F)F)cn1 | – | 1 | 64
71 | CCCn1c(NC(=O)Cc2ccc(F)cc2)nc2ccccc21 | – | – | 2.1

Source: ChEMBL document CHEMBL5352453, “Hit-to-lead optimization of a 2-aminobenzimidazole series as new candidates for chagas disease” (Eur J Med Chem, 2023)
